Compound activity deposited in PubChem by The Scripps Research Institute Molecular Screening Center.
M4 antag – CHRM4 antagonism in calcium assay | AID 624125 | inhibition, % at 3 µM | P08173 | 0.73% of 360,000 active | CHO-hM4 cells, ACh EC80, Fluo-8 calcium fluorescence;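 active = inhibition above its plate's cutoff, the mean inhibition of sample wells plus 3 SD, cut at about 27% in these data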
Target sequence (P08173 whole entry, looked up): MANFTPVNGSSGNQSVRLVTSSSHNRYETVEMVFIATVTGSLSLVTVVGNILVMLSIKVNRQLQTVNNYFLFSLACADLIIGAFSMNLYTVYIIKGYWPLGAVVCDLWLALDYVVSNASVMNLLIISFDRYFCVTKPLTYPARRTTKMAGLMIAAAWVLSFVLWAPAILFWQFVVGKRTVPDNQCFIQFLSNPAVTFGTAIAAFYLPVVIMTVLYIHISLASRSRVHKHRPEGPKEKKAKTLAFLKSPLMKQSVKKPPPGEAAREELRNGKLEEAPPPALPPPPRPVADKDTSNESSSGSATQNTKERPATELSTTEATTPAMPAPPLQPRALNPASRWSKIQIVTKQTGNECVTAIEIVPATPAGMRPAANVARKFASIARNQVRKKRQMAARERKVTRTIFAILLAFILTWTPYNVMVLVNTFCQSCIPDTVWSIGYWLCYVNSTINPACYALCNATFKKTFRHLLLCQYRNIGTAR
M5 ag – agonists of human muscarinic M5 receptor (CHRM5) | AID 624037 | 0.19% of 360,000 active | P08912 | activation, % at 3 µM | CHO-K1 hM5 cells, Fluo-8 calcium fluorescence; 0% DMSO wells, 100% maximal acetylcholine response;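 active = activation above the run's mean over test compounds plus 3 SD, cut at about 23% in these data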;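 note: signal is peak over basal fluorescence ratio across the kinetic read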
CHRM5 PAM – CHRM5 positive allosteric modulation | activation, % at 3 µM | 0.3% of 360,000 active | AID 624038 | CHO-K1 hM5, Fluo-8 calcium, ACh EC20 PAM; 0% = ACh EC20, 100% = ACh EC100 | P08912;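 active = activation above the run cutoff, the mean activation of all test compounds plus 3 SD, cut at about 18% in these data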
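Assay system: CHO-K1 hM5 cells. Also added: acetylcholine at EC20 concentration, added after compound. Dosing: 3 µM, single dose. Times: compound preincubation 140 s before EC20 acetylcholine addition. Signal: Fluo-8 calcium fluorescence. Measure: % activation relative to EC20 and EC100 ACh responses. Repeats: singlicate, one well per test compound.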
CHRM5 antagonist – antagonists of human muscarinic M5 receptor (CHRM5) | P08912 | CHO-hM5 cells, Fluo-8 calcium fluorescence, ACh EC80 | inhibition, % at 3 µM | 0.59% of 360,000 active;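 active = inhibition above a per-plate cutoff, the mean of that plate's test compounds plus 3 SD, cut at about 27% in these data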
CHRM4 agonist – agonists of human muscarinic M4 receptor (CHRM4) | P08173 | CHO-K1 hM4/Gqi5, Fluo-8 calcium fluorescence; vehicle 0%, full acetylcholine response 100% | activation, % at 3 µM | 0.14% of 360,000 active;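 active = activation above the run mean over all test wells plus 3 SD, cut at about 32% in these data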;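 note: peak over basal fluorescence ratio per well then scaled between controls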
CHRM4 PAM – CHRM4 positive allosteric modulation; P08173; 0.4% of 360,000 active; CHO-K1 hM4/Gqi5, Fluo-8 calcium fluorescence, ACh EC20; 0% = ACh EC20, 100% = maximal ACh; activation, % at 3 µM;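 active = activation above its plate's cutoff, the mean activation of sample wells plus 3 SD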
Numbers stand for hits; - = inactive; + = active, no number; ! = not confirmed by another sample. The list is not random: actives were taken first. Their share in the collection is about 1.9%.

SMILES | M4 antag | M5 ag | CHRM5 PAM | CHRM5 antagonist | CHRM4 agonist | CHRM4 PAM
COc1ccc(NS(=O)(=O)c2ccc(-c3coc(C)n3)cc2)cc1 | - | - | - | - | - | -
NC(=O)c1nsc(C(=O)N(c2cccc(F)c2)C(C(=O)NCC2CCCO2)c2ccc3ncccc3c2)c1N (stereo unspecified) | - | - | - | - | - | -
O=C(COC(=O)C1COc2ccccc2O1)Nc1cccc(Cl)c1 (stereo unspecified) | - | - | - | - | - | -
CCCCn1c(N)c(N(CC(C)C)C(=O)c2cccc(S(=O)(=O)N3CCCCC3)c2)c(=O)[nH]c1=O | - | - | - | - | - | 22
Cc1cc(C)nc(NN2C(=O)/C(=C/c3ccccc3)SC2=S)n1 | - | - | - | - | - | -
O=C(Nc1ccc(F)c(Cl)c1)C1Cc2c(-c3ccc4c(c3)OCO4)ccnc2O1 (stereo unspecified) | - | - | - | - | - | -
COC(=O)CCC(NS(=O)(=O)OCC(Cl)(Cl)Cl)c1ccccc1 (stereo unspecified) | - | - | - | - | - | -
O=C1NC[C@@H](c2ccccc2)OC(=O)[C@H](Cc2ccc(F)cc2)C/C=C\C[C@@H]1CC(=O)N(CCO)Cc1ccccc1 | 27.3 | - | - | - | - | -
CCOC(=O)C1CCC(CNCc2ccccc2C)CC1 (stereo unspecified) | 34.1 | - | - | - | - | -
O=C(Nc1ccccc1)c1ccccc1OCC(O)CN1C(=O)c2ccccc2S1(=O)=O (stereo unspecified) | 32 | - | - | - | - | -
COc1ccc(NC(=O)CSc2nc(N)c(NC(=O)c3ccccc3F)c(=O)[nH]2)cc1 | - | - | - | - | - | 16.7
O=C(Cn1ccccc1=S)c1ccc(Cl)c(Cl)c1 | - | - | - | - | - | -
COc1cccc(/C=C/C(=O)OCC(=O)c2c[nH]c3ccccc23)c1OC | - | - | - | 27.2 | - | -
O=c1[nH]cnc2c1sc1nc(C(F)F)cc(-c3ccccc3)c12 | - | - | - | - | - | -
COc1ccc(N2CCN(Cc3nc(N)nc(Nc4ccccc4OC)n3)CC2)cc1 | 26.7 | - | - | - | - | -
CC(OC(=O)CC(C)c1ccccc1)C(=O)Nc1ccc(Cl)cn1 (stereo unspecified) | - | - | - | - | - | -
O=C(CSc1nc2ccccc2c(=O)[nH]1)c1ccccc1 | - | - | - | - | - | -
c1ccc(CC2CCN(C3=Nc4cccc5cccc3c45)CC2)cc1 | 27 | - | - | - | - | -
CCOc1ccc(NC(=O)CN(C)C(=O)CCC2CCCCC2)cc1OCC | - | - | - | - | - | -
Cc1cc(C)c2c(=O)n(CC(=O)Nc3ccc(Br)c(C)c3)sc2n1 | - | - | - | - | - | -
CS(=O)(=O)Nc1ccccc1C(=O)NCc1ccccc1Cl | - | - | - | - | - | -
O=C(COC(=O)CCC(=O)c1ccc(F)cc1)NCCc1ccccc1 | - | - | - | - | - | -
Cc1ccc([C@H]2C[C@@H](n3cc(-c4ccc(F)cc4)nn3)[C@H](O)CN2C(=O)C2CCCCC2)cc1 | - | - | - | - | - | -
CC(=O)NCCNc1nc(NCc2cccs2)nc2ccsc12 | - | - | - | - | - | -
CC1=C/C(=N\OS(=O)(=O)c2ccccc2)C(C)=CC1=O | 69.9 | 44.0 | - | 65.5 | - | -
SMILES | M4 antag | M5 ag | CHRM5 PAM | CHRM5 antagonist | CHRM4 agonist | CHRM4 PAM
CCN(CC)CCNC(=O)C(=O)NCC1OCCN1S(=O)(=O)c1ccc2c(c1)OCCO2 (stereo unspecified) | - | - | - | - | - | -
CC(Sc1ccccc1)C(=O)N/N=C/c1cccnc1 (stereo unspecified) | - | - | - | - | - | -
COC(=O)c1cc(S(=O)(=O)N2CCOCC2)ccc1Sc1ccccc1N | - | - | - | - | - | 22.1
CC(=O)Nc1cc2c(c([N+](=O)[O-])c1C)C(C)(C)CC2(C)C | - | - | - | - | - | -
O=C(CN1C(=O)NC2(CCSC2)C1=O)NCc1ccccc1 (stereo unspecified) | - | - | - | - | - | 18
CCn1c2ccccc2c2nnc(SCCN3CCCCC3)nc21 | 28 | - | - | - | - | -
CCC1(c2ccc(F)cc2)NC(=O)N(CC(=O)c2cc(C)n(C3CC3)c2C)C1=O (stereo unspecified) | - | 25.4 | - | - | - | -
CCc1ccc(-c2cc(C)no2)cc1S(=O)(=O)NCCCN1CCN(c2ccccc2)CC1 | 31.3 | - | - | 29.1 | - | -
Cc1ccccc1OCC(=O)NCC(=O)N/N=C/c1ccc(Br)o1 | - | - | 20 | - | - | -
Cc1nnc(NC(=O)c2cc(-c3ccncc3)nc3c(C)cccc23)s1 | - | - | - | - | - | -
O=C(Nc1cccc(-c2cccc(Cl)c2)c1)C1CCN(Cc2nccs2)CC1 | - | - | - | - | - | -
O=C(c1cc(COc2ccc3ncccc3c2)on1)N1CCCCCC1 | - | - | - | 27 | - | -
CC1CCCC(NC(=S)Nc2ccc(SC(F)F)cc2)C1C (stereo unspecified) | - | - | - | 31 | - | -
O=C(c1cccc(C(F)(F)F)c1)N1CCCCCC1 | - | - | - | - | - | -
CN(C)C(=O)CSc1ccc(S(=O)(=O)N2CCOCC2)cn1 | - | - | - | - | - | -
Cc1nn(CC(=O)NCc2cccc(F)c2)c(=O)c2cccn12 | - | - | - | 29 | - | -
C=CCC[C@@H](CCCCC)OC(=O)/C=C/[C@H](O)[C@@H](O)C[C@@H](O)CC=C | - | - | - | - | - | -
O=C(OCC(=O)N1CCCCCC1)c1ccc(F)cc1F | - | - | - | - | - | -
CCc1ccc2c(c1)/C(=C/C(=O)c1cccs1)C(=O)N2 | - | 25 | - | - | - | -
O=[N+]([O-])c1c(Nc2ccc(O)cc2)cc(Cl)c2nonc12 | 78 | - | - | 43 | - | -
CC1(C)Cc2c(sc(NC(=O)c3ccc(C(=O)c4ccccc4)cc3)c2C(N)=O)C(C)(C)N1 | - | - | - | 31.9 | - | -
COc1cc(C=O)ccc1OCCCOc1ccccc1C(=O)O | - | - | - | - | - | 32
CC(C)(C)n1nnnc1C(c1ccccc1)N1CCN(C/C=C/c2ccccc2)CC1 (stereo unspecified) | 27.6 | - | - | 68.0 | - | -
CC(Oc1ccc2c(c1)c1ccnc3c4ccccc4c(=O)n2c13)C(=O)NCCN1CCOCC1 (stereo unspecified) | - | - | - | - | - | -
c1ccc(N2OCC3Cn4c(nc5ccccc54)C32)cc1 (stereo unspecified) | - | - | - | - | - | 24
Cc1ccc(S(=O)(=O)NCC(=O)N(CC(=O)NCC2CCCO2)Cc2ccco2)cc1 (stereo unspecified) | - | - | - | - | - | -
